Data reported in ChEMBL document CHEMBL1156333 (Bioorg Med Chem, 2010).
Calls of active or inactive are those of the source. The rule behind the calls is not given here.

Tests used:
[1] = Cytotoxicity against human HeLa cells; assay type: cell-based
Method in brief: (§1)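 MDCK, HEL and HeLa cultures run alongside the cytopathicity assays received graded compound levels up to 100 μM. Toxicity was scored as the minimum cytotoxic concentration, the lowest level causing a microscopically detectable change in cell morphology.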

[2] = Cytotoxicity against human HuH5.2 cells; assay type: cell-based, Huh-5-2
[3] = test system: Human respirovirus 3; test: Antiviral activity against Parainfluenza 3 virus assessed as inhibition of virus-induced cytopathicity by cell based assay; assay type: functional, organism-based
[4] = test system: Mammalian orthoreovirus 1; test: Antiviral activity against Reovirus 1 assessed as inhibition of virus-induced cytopathicity by cell based assay; assay type: functional, organism-based
[5] = test system: Sindbis virus; test: Antiviral activity against Sindbis virus assessed as inhibition of virus-induced cytopathicity by cell based assay; assay type: functional, organism-based
[6] = test system: Coxsackievirus B4; test: Antiviral activity against Coxsackievirus B4 assessed as inhibition of virus-induced cytopathicity by cell based assay; assay type: functional, organism-based; conditions: Enterovirus B
[7] = test system: Human immunodeficiency virus 1; test: Antiviral activity against HIV1 3B infected in human CEM cells assessed as inhibition of syncytia formation after 4 days; assay type: functional, organism-based; conditions: Human immunodeficiency virus 1, 3B, CCRF-CEM, 96 h
Method in brief: (§2)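 Human CEM cells (~3 × 10^5 cells/mL) were infected with ~100 CCID50/mL of HIV-1(IIIB) or HIV-2(ROD) and seeded with compound dilutions. After 4 days at 37 °C, syncytia formation was scored microscopically.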

[8] = test system: Human immunodeficiency virus 2; test: Antiviral activity against HIV2 ROD infected in human CEM cells assessed as inhibition of syncytia formation after 4 days; assay type: functional, organism-based; conditions: Human immunodeficiency virus 2, ISOLATE ROD, CCRF-CEM, 96 h; method in brief: as §2
[9] = test system: Human alphaherpesvirus 1; test: Antiviral activity against Herpes simplex virus 1 KOS assessed as inhibition of virus-induced cytopathicity by cell based assay; assay type: functional, organism-based; conditions: Human alphaherpesvirus 1, KOS
[10] = test system: Human alphaherpesvirus 1; test: Antiviral activity against thymidine kinase deficient ACV resistant Herpes simplex virus 1 KOS assessed as inhibition of virus-induced cytopathicity by cell based assay; assay type: functional, organism-based; conditions: Human alphaherpesvirus 1, KOS
[11] = test system: Feline coronavirus; test: Antiviral activity against Feline coronavirus assessed as inhibition of virus-induced cytopathicity by cell based assay; assay type: functional, organism-based; conditions: Alphacoronavirus 1
[12] = test system: Felid alphaherpesvirus 1; test: Antiviral activity against Feline herpes virus assessed as inhibition of virus-induced cytopathicity by cell based assay; assay type: functional, organism-based
[13] = test system: Vaccinia virus; test: Ratio of compound EC50 over ribavirin EC50 for Vaccinia virus lederle; assay type: functional, Orthopoxvirus vaccinia
[14] = test system: Punta Toro virus; test: Ratio of compound EC50 over ribavirin antiviral EC50 for Punta Toro virus; assay type: functional
[15] = test system: Human alphaherpesvirus 2; test: Antiviral activity against Herpes simplex virus 2 assessed as inhibition of virus-induced cytopathicity by cell based assay; assay type: functional, organism-based
[16] = test system: Cytomegalovirus; test: Antiviral activity against Cytomegalovirus assessed as inhibition of virus-induced cytopathicity by cell based assay; assay type: functional, organism-based; conditions: Human betaherpesvirus 5
[17] = Cytotoxicity against human HEL cells; assay type: cell-based; method in brief: as §1
[18] = Cytotoxicity against MDCK cells; assay type: cell-based, Canis lupus familiaris; conditions: dog; method in brief: as §1
[19] = test system: Respiratory syncytial virus; test: Antiviral activity against Respiratory syncytial virus Long infected in human HeLa cells assessed as inhibition of virus-induced cytopathicity; assay type: functional, organism-based
[20] = test system: Vaccinia virus; test: Antiviral activity against Vaccinia virus lederle infected in human HEL cells assessed as inhibition of virus-induced cytopathicity; assay type: functional, organism-based; conditions: Orthopoxvirus vaccinia
[21] = test system: Hepatitis C virus; test: Antiviral activity against HCV infected in human HuH5.2 cells carrying subgenomic HCV replicon assessed as inhibition of replicon replication by luciferase reporter gene assay; assay type: functional, organism-based, Hepacivirus hominis; conditions: Huh-5-2
Method in brief: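 Huh 5-2 cells are Huh 7 cells carrying the subgenomic replicon I389luc-ubi-neo/NS3-3′/5.1. They were maintained in DMEM with 10% heat-inactivated FCS, non-essential amino acids, penicillin/streptomycin and 250 μg/mL G418. Cells were seeded at 5 × 10^3 cells/well in medium without G418 and exposed to compound.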

[22] = test system: Influenza A virus; test: Antiviral activity against Influenza A virus H3N2 infected in MDCK cells assessed as inhibition of virus-induced cytopathicity; assay type: functional, organism-based
[23] = test system: Influenza B virus; test: Antiviral activity against Influenza B virus infected in MDCK cells assessed as inhibition of virus-induced cytopathicity; assay type: functional, organism-based
[24] = test system: Respiratory syncytial virus; test: Antiviral activity against Respiratory syncytial virus Long infected in human HeLa cells assessed as inhibition of virus-induced cytopathicity at 100 uM; assay type: functional, organism-based
Method in brief: (§3)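 Confluent monolayers (Vero for Punta Toro, HeLa for RSV strain Long) were infected with 100 CCID50 of virus. After 1–2 h adsorption, residual virus was removed and cells were incubated with the compound, 100 μM being the highest level tested. Cytopathicity was scored when untreated infected controls reached full cytopathic effect.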

[25] = test system: Vesicular stomatitis virus; test: Antiviral activity against Vesicular stomatitis virus infected in human HeLa cells assessed as inhibition of virus-induced cytopathicity at 100 uM; assay type: functional, organism-based
[26] = test system: Vaccinia virus; test: Antiviral activity against Vaccinia virus lederle infected in human HEL cells assessed as inhibition of virus-induced cytopathicity at 100 uM; assay type: functional, organism-based; conditions: Orthopoxvirus vaccinia
[27] = test system: Punta Toro virus; test: Antiviral activity against Punta Toro virus infected in african green monkey Vero cells assessed as inhibition of virus-induced cytopathicity at 100 uM; assay type: functional, organism-based; method in brief: as §3
[28] = test system: Influenza A virus; test: Antiviral activity against Influenza A virus H3N2 infected in MDCK cells assessed as inhibition of virus-induced cytopathicity at 100 uM; assay type: functional, organism-based
[29] = test system: Influenza B virus; test: Antiviral activity against Influenza B virus infected in MDCK cells assessed as inhibition of virus-induced cytopathicity at 100 uM; assay type: functional, organism-based
[30] = test system: Vesicular stomatitis virus; test: Antiviral activity against Vesicular stomatitis virus infected in human HeLa cells assessed as inhibition of virus-induced cytopathicity; assay type: functional, organism-based
[31] = test system: Punta Toro virus; test: Antiviral activity against Punta Toro virus infected in african green monkey Vero cells assessed as inhibition of virus-induced cytopathicity; assay type: functional, organism-based

Structure (SMILES)	MCC [1]	MCC [2]	EC50 [3]	EC50 [4]	EC50 [5]	EC50 [6]	EC50 [7]	EC50 [8]	EC50 [9]	EC50 [10]	EC50 [11]	EC50 [12]	EC50 [15]	EC50 [16]	MCC [17]	MCC [18]	EC50 [19]	EC50 [20]	EC50 [22]	EC50 [23]	other results
NC(=O)c1ncn([C@@H]2O[C@H](COP(=O)(NCC(=O)OCc3ccccc3)Oc3cccc4ccccc34)[C@@H](O)[C@H]2O)n1 (stereo not given in full)	> 100 µM	> 100 µM	> 100 µM	> 100 µM	> 100 µM	> 100 µM	> 100 µM	> 100 µM	> 100 µM	> 100 µM	> 100 µM	> 100 µM	> 100 µM	> 100 µM	> 100 µM	> 100 µM	58 µM	20 µM	> 20 µM	> 20 µM	Ratio [13]: 3; Ratio [14]: 3; MCC [21]: > 100 µM
NC(=O)c1ncn([C@@H]2O[C@H](COP(=O)(N[C@@H](Cc3ccccc3)C(=O)OCc3ccccc3)Oc3cccc4ccccc34)[C@@H](O)[C@H]2O)n1 (stereo not given in full)	> 100 µM	> 100 µM	> 100 µM	> 100 µM	> 100 µM	> 100 µM	> 100 µM	> 100 µM	> 100 µM	> 100 µM	> 100 µM	> 100 µM	> 100 µM	> 100 µM	> 100 µM	> 100 µM	> 20 µM	100 µM	> 100 µM	> 100 µM	inhibition [24]: inactive; inhibition [25]: inactive; inhibition [26]: inactive; inhibition [27]: inactive; inhibition [28]: inactive; inhibition [29]: inactive; EC50 [30]: > 20 µM; EC50 [21]: > 70 µM
C[C@H](NP(=O)(OC[C@H]1O[C@@H](n2cnc(C(N)=O)n2)[C@H](O)[C@@H]1O)Oc1cccc2ccccc12)C(=O)OCc1ccccc1 (stereo not given in full)	> 100 µM	> 100 µM	> 100 µM	> 100 µM	> 100 µM	> 100 µM	> 100 µM	> 100 µM	> 100 µM	> 100 µM	> 100 µM	> 100 µM	> 100 µM	> 100 µM	> 100 µM	> 100 µM	45 µM	100 µM	18 µM	14 µM	EC50 [30]: 20 µM; EC50 [21]: 68 µM
NC(=O)c1ncn([C@@H]2O[C@H](CO)[C@@H](O)[C@H]2O)n1 [RIBAVIRIN]	> 100 µM	> 100 µM													> 100 µM	> 100 µM	19 µM				EC50 [21]: 87 µM; EC50 [31]: 183 µM
